Data published in ChEMBL document CHEMBL3352791, “Thioaryl naphthylmethanone oxime ether analogs as novel anticancer agents” (J Med Chem, 2014).
pEC50, pIC50: −log10 of the molar value. Active and inactive are the calls of the source. No cut-off for these calls is given here.

Key:
MCF7 [1] = test: Cytotoxicity against human […] cells assessed as cell viability at 5 uM by MTT assay in presence of z-IETD-FMK caspase-8 inhibitor; format: functional, cell-based
Outline: (§1)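 Cells seeded 1×10^4/well in DMEM with 10% FBS, adhered overnight, serum-starved 4 h; pre-incubated 2 h with Z-IETD-FMK or Z-LEHD-FMK (10µM each), then 5μM compound for a further 24 h; viability by MTT.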

MDA-MB-231 [2] = test: Induction of apoptosis in human […] cells assessed as caspase 8 activation at 2.5 to 7.5 uM by Caspase-Glo assay; format: functional, cell-based
Outline: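 Caspase-8, -9 and -3 activities measured with Caspase-Glo 8, 9 and 3 kits; mean ± SEM from three independent experiments.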

[3] = biological target: Epidermal growth factor receptor (Homo sapiens) (UniProt P00533); test: Inhibition of EGF-induced EGFR phosphorylation at Tyr1068 in human MDA-MB-231 cells at 0.5 uM by ELISA; format: cell-based
Sequence of Epidermal growth factor receptor (Homo sapiens) (P00533 whole entry): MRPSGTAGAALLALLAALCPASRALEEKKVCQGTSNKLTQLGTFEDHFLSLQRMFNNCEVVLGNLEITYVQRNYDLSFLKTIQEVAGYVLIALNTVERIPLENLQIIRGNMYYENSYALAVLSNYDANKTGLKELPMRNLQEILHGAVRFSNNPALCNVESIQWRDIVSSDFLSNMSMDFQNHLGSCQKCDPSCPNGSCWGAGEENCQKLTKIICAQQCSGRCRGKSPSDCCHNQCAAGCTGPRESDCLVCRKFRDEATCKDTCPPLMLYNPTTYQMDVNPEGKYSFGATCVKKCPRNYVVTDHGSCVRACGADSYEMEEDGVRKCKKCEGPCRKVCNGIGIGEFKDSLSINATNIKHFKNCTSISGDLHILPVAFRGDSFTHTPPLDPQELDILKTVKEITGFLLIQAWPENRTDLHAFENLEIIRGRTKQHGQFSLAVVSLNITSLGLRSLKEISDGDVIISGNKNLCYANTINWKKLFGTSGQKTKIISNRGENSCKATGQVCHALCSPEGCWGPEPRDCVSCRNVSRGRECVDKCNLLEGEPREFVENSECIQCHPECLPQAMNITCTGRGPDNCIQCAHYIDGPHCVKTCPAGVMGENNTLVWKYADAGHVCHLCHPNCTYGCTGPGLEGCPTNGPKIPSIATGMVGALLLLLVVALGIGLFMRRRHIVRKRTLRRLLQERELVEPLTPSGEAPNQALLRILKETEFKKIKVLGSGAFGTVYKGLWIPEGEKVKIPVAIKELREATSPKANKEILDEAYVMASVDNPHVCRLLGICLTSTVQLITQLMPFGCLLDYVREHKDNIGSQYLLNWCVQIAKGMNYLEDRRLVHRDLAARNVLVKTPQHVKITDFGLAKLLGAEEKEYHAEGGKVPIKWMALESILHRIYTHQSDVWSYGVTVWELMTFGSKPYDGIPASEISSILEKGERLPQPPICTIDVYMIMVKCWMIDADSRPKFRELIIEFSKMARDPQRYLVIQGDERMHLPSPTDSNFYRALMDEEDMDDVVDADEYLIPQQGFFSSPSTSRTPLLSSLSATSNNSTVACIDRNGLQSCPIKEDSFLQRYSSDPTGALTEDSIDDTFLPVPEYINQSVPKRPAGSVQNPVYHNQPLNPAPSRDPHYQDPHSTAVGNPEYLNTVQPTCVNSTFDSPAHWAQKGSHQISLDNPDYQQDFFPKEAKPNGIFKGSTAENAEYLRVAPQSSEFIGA
Outline: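 MDA-MB-231 cells pretreated 1 h in serum-free medium, then EGF-stimulated for 15 min and lysed. Equal lysate protein (Bradford) assayed by ELISA kits for p-EGFR (Tyr1068, Tyr845, Tyr1173) and p-HER2. Absorbance read at 450 nm, normalized to total EGFR or HER2.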

[4] = biological target: Phosphodiesterase 3 (Homo sapiens) (UniProt Q14432+Q13370); test: Inhibition of PDE3 CAT (unknown origin) activity at 1 to 10 uM; format: protein assay
Outline: (§2)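 Recombinant PDE isoform activity was read by fluorescence polarization. A binding reagent complexes with the nucleotide monophosphate that the phosphodiesterase generates from cAMP/cGMP, and this raises the polarization of the labelled substrate. Reference standards were PDE1A3 10µM IBMX, PDE2A3 1nM BAY 60-7550, PDE3CAT 1µM cilostazol, PDE4CAT rolipram, PDE5CAT 0.1µM sildenafil, PDE7A […], PDE8A1 10µM BRL-50481, PDE9A1 1µM SB 36216 and PDE11A1 dipyridamole.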

[5] = biological target: Epidermal growth factor receptor (Homo sapiens) (UniProt P00533); test: Inhibition of EGF-induced EGFR phosphorylation at Tyr845 in human MCF7 cells at 1 uM by ELISA; format: cell-based
[6] = biological target: Phosphodiesterase 6 (Homo sapiens) (UniProt Q13956+P18545+P35913+O43924+P16499+P51160); test: Inhibition of PDE6AB (unknown origin) activity at 1 to 10 uM; format: protein assay
Outline: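 PDE6AB activity was measured by radiometric assay, a modification of the Thompson and Appleman two-step method. Sildenafil 1µM served as reference standard.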

[7] = system: Mast/stem cell growth factor receptor Kit (Homo sapiens), P10721 [D816H]; test: Inhibition of cKit D816H mutant (unknown origin) at 10 uM
Sequence of Mast/stem cell growth factor receptor Kit (Homo sapiens), P10721 [D816H] (P10721 whole entry D816H): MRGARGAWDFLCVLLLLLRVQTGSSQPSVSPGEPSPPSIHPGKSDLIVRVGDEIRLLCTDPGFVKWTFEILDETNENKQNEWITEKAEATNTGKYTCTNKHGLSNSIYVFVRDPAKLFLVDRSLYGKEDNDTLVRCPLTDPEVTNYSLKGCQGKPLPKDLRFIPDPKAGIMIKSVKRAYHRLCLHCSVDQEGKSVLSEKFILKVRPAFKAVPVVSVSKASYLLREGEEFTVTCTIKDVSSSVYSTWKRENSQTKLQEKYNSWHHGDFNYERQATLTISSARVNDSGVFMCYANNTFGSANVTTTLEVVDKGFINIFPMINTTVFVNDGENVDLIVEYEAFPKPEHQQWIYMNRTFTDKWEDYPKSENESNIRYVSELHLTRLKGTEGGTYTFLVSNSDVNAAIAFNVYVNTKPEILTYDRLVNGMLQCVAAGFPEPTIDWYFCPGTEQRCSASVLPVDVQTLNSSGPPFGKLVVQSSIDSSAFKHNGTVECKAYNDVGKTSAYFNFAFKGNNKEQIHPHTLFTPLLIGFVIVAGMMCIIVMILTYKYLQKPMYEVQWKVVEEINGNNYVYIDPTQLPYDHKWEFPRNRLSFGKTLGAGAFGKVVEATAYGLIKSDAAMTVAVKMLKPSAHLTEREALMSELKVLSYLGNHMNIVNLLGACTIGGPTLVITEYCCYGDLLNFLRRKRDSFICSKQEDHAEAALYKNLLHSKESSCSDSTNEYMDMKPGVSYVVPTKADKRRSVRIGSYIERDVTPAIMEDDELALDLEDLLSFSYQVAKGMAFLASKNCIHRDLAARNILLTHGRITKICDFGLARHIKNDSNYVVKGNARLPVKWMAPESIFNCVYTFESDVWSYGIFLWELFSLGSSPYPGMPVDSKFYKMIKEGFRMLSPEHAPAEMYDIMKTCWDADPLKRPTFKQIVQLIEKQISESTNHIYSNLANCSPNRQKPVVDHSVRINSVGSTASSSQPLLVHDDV
Outline: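 Cell-free kinase profiling was run as a standard 33P-ATP-based in vitro kinase assay.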

MCF7 [8] = test: Antitumor activity against human MCF7 cells xenografted in NIH-3 mouse assessed as effect on tumor volume at 8 mg/kg, po for 29 days relative to control; format: functional, organism-based; parameters: dose 8 mg/kg
Outline: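 MCF-7 cells (5x10^6 in 100μl PBS) injected intraperitoneally into NIH-III nude mice; after tumor induction, groups of n=10 dosed orally daily for 29 days at 8 or 16 mg/kg/day in 1% carboxymethyl cellulose (vehicle controls). Tumor diameter by vernier calipers every third day; volume = π/6×d³ (d mean diameter).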

[9] = biological target: cGMP-specific 3',5'-cyclic phosphodiesterase (Canis lupus familiaris) (UniProt O77746); test: Inhibition of PDE5 CAT (unknown origin) activity at 1 to 10 uM; conditions: Homo sapiens; outline: as §2
MCF7 [10] = test: Inhibition of TGFbeta expression in human MCF7 cells at 5 uM by ELISA; format: functional, cell-based
MCF7 [11] = test: Cytotoxicity against human […] cells assessed as cell viability at 5 uM by MTT assay in presence of z-LEHD-FMK caspase-9 inhibitor; format: functional, cell-based; outline: as §1
MCF7 [12] = test: Inhibition of IGF1 expression in human MCF7 cells at 5 uM by ELISA; format: functional, cell-based
MDA-MB-231 [13] = test: Inhibition of EGF expression in human MDA-MB-231 cells at 5 uM by ELISA; format: functional, cell-based
[14] = biological target: ETS domain-containing protein Elk-1 (Homo sapiens) (UniProt P19419); test: Inhibition of basal level ELK1 phosphorylation in human MDA-MB-231 cells at 1 uM by ELISA; format: cell-based
Sequence of ETS domain-containing protein Elk-1 (Homo sapiens) (P19419 whole entry, the tested form may be a part): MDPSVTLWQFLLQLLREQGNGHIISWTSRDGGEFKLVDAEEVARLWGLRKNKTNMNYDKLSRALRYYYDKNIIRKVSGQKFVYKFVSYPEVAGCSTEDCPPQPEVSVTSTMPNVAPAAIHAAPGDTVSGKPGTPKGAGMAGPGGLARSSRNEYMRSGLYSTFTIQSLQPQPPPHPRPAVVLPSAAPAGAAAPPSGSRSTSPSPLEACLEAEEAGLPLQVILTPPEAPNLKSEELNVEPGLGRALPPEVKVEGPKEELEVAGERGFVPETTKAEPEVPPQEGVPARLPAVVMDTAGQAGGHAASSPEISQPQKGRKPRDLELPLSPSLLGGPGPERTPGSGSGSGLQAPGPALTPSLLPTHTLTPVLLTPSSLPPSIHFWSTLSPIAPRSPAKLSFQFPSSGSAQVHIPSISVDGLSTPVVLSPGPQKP

MDA-MB-231 [15] = test: Inhibition of VEGF-C expression in human MDA-MB-231 cells at 1 uM after 24 hrs by qPCR analysis; format: functional, cell-based
Outline: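 Gene expression was measured by qPCR in MDA-MB-231 breast cancer cells treated with 1µM compound. GAPDH served as the housekeeping internal control.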

MDA-MB-231 [16] = test: Inhibition of mammosphere formation in human MDA-MB-231 cells at 5 to 20 uM after 8 days; format: functional, cell-based
Outline: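 Single cells were plated in ultralow-attachment plates at 100,000 viable cells/ml for primary culture and 5,000 cells/ml for passages. Spheres formed over 7–10 days in serum-free MEBM containing compound, with salinomycin as comparator. Primary spheres were trypsin-dissociated for serial passage. Sphere number was counted manually and verified by two independent observers blinded to treatment.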

DLD-1 = test: Antitumor activity against human DLD1 cells assessed as reduction in CD133 positive in colon cancer stem cells after 24 hrs by flow cytometry; format: functional, cell-based
[17] = biological target: High affinity cAMP-specific and IBMX-insensitive 3',5'-cyclic phosphodiesterase 8A (Homo sapiens) (UniProt O60658); test: Inhibition of PDE8A1 (unknown origin) activity at 1 to 10 uM; outline: as §2
Sequence of High affinity cAMP-specific and IBMX-insensitive 3',5'-cyclic phosphodiesterase 8A (Homo sapiens) (O60658 whole entry): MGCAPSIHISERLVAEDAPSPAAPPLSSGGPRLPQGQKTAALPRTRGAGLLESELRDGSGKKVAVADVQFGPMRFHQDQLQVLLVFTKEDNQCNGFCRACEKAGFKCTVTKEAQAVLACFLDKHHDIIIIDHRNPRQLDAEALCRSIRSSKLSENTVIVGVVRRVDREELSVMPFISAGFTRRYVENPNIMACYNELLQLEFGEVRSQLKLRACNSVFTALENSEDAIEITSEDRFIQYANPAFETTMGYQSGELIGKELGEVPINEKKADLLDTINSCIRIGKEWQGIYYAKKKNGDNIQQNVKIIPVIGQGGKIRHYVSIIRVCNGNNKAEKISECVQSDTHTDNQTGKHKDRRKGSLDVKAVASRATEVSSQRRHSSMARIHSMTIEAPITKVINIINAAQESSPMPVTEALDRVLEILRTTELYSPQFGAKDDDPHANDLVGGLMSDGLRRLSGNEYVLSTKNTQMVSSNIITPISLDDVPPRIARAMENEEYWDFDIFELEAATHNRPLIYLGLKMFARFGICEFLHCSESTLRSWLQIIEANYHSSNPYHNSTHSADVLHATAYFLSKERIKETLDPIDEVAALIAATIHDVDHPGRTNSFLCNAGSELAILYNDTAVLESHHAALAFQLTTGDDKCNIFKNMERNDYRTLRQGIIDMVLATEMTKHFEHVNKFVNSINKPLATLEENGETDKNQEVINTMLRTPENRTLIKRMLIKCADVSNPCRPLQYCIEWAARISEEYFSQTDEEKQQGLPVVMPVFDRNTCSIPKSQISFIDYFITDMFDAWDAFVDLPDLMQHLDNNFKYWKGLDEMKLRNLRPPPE

Vero = test: Antiproliferative activity against african green monkey Vero cells after 24 hrs by MTT assay; format: functional, cell-based; conditions: Chlorocebus sabaeus
Outline: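 MTT viability: cells seeded at 1×10^4 per well in DMEM with 10% FBS, left to adhere overnight, then serum-starved 4 h. Compounds were given at a range of doses, with 0.1% DMSO vehicle as control. EC50 was taken from dose-response curves spanning 100nM-50µM. Data are mean ± SEM from at least three independent experiments.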

MDA-MB-231 [18] = test: Antiproliferative activity against human ER-positive MDA-MB-231 cells after 72 hrs by MTT assay; format: functional, cell-based; conditions: MDA-MB-231, 72 h
HeLa = test: Antiproliferative activity against human HeLa cells after 24 hrs by MTT assay; format: functional, cell-based; conditions: hela
MDA-MB-231 [19] = test: Antiproliferative activity against human […] cells assessed as growth recovery treated up to 5 uM for 24 hrs followed by maintained in drug free medium for 72 hrs by MTT assay; format: functional
MCF7 [20] = test: Cell cycle arrest in human […] cells assessed as accumulation at subG1 phase at 5 uM by propidium iodide staining by FACS analysis (reference value: 0.1%); format: functional
MCF7 [21] = test: Antiproliferative activity against human ER-negative MCF7 cells after 24 hrs by MTT assay; format: functional, cell-based; conditions: mcf7
MCF7 [22] = test: Cell cycle arrest in human […] cells assessed as accumulation at subG1 phase at 2.5 uM by propidium iodide staining by FACS analysis (reference value: 0.1%); format: functional
MCF7 [23] = test: Antiproliferative activity against human […] cells assessed as growth recovery treated up to 5 uM for 24 hrs followed by maintained in drug free medium for 72 hrs by MTT assay; format: functional

Question: With `CCN(CC)CCO/N=C(\c1ccc(SC)cc1)c1cccc2ccccc12` as the compound, how does the Activity (MCF7 [1]) read?
Answer: inactive

Question: What about the Activity (MDA-MB-231 [2]) of the same compound?
Answer: Active

Question: And the inhibition [3]?
Answer: Active

Question: What about the inhibition [4] of the same compound?
Answer: inactive

Question: What about the inhibition [5] of the same compound?
Answer: Active

Question: What about the inhibition [6] of the same compound?
Answer: inactive

Question: And the inhibition [7]?
Answer: inactive

Question: What about the inhibition (MCF7 [8]) of the same compound?
Answer: inactive

Question: And the inhibition [9]?
Answer: inactive

Question: What about the inhibition (MCF7 [10]) of the same compound?
Answer: inactive

Question: What about the Activity (MCF7 [11]) of the same compound?
Answer: inactive

Question: What about the inhibition (MCF7 [12]) of the same compound?
Answer: inactive

Question: What about the inhibition (MDA-MB-231 [13]) of the same compound?
Answer: Active

Question: What about the inhibition [14] of the same compound?
Answer: Active

Question: What about the inhibition (MDA-MB-231 [15]) of the same compound?
Answer: inactive

Question: What about the inhibition (MDA-MB-231 [16]) of the same compound?
Answer: Active

Question: And the inhibition (DLD-1)?
Answer: Active

Question: What about the inhibition [17] of the same compound?
Answer: inactive

Question: How did the pIC50 (Vero) turn out when `CCN(CC)CCO/N=C(\c1ccc(SC)cc1)c1cccc2ccccc12.O=C(O)C(=O)O` was run?
Answer: < 4.60

Question: What about the pEC50 (MDA-MB-231 [18]) of the same compound?
Answer: 6.00

Question: What about the pEC50 (HeLa) of the same compound?
Answer: 5.12

Question: And the Activity (MDA-MB-231 [19])?
Answer: 20%

Question: And the Activity (MCF7 [20])?
Answer: 0.9%

Question: What about the pEC50 (MCF7 [21]) of the same compound?
Answer: 5.12

Question: What about the Activity (MCF7 [22]) of the same compound?
Answer: 0.4%

Question: What about the Activity (MCF7 [23]) of the same compound?
Answer: 50%
